# According to article PMC7725269 (ACS biomaterials science & engineering, 2019):
# Tests used:
# T47D cells = assay: Annexin V apoptosis flow cytometry; assay type: cell-based; conditions: 1 μM PA 1 or equivalent paclitaxel
# human recombinant DR5 = human recombinant DR5 (Homo sapiens, UniProt O14763); assay: Surface plasmon resonance against immobilized DR5; assay type: binding; conditions: SPR, immobilized DR5, running buffer pH 7.0
# Outline: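 About 2000 RU of recombinant human DR5 was EDC/NHS-coupled to a dextran chip from 10 ug/mL in 15 mM Na acetate pH 5.6, then ethanolamine-capped. Running buffer was 10 mM phosphate, 150 mM NaCl, 3 mM EDTA, 0.01% Tween 20. Analytes were quantified by A280 and tested at 62 nM targeting PA. Association was 8 min and dissociation 10 min at 30 uL/min, with 25 mM HCl 30 s regeneration.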
# Sequence of human recombinant DR5 (O14763 56-440): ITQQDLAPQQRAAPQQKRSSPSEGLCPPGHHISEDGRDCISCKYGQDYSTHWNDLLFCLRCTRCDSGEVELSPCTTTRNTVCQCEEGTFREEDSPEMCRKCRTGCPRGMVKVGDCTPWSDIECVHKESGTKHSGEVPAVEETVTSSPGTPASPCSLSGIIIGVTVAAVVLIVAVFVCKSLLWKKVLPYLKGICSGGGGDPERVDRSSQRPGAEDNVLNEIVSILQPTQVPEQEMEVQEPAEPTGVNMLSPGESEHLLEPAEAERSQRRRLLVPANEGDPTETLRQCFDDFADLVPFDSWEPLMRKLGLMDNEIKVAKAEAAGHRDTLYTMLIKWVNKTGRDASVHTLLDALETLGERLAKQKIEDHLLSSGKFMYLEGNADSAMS
compound,measurement,setting,value
"CC(=O)O[C@H]1C(=O)[C@@]2(C)[C@H]([C@H](OC(=O)c3ccccc3)[C@]3(O)C[C@H](OC(=O)[C@H](O)[C@@H](NC(=O)c4ccccc4)c4ccccc4)C(C)=C1C3(C)C)[C@]1(OC(C)=O)CO[C@@H]1C[C@@H]2O [Paclitaxel, paclitaxel]",Annexin V binding / cell death (in words),T47D cells,statistically significant increase in annexin V binding
PEG2000-E2A6K(C12) [PA 4],Binding to DR5 (in words),human recombinant DR5,did not show any binding
